# Shown are actives, neighbours in structure and some others; about 1.3% of the full set was active somewhere.
# S1P4 agonist: human S1P4 receptor agonism | O95977 | S1P4-expressing cell line, agonist reporter assay | activation, % at 4.98 µM | 0.35% of 220,000 active | AID 1509; in the data active = activation above about 11%;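 note: 0% = DMSO vehicle and 100% = reference agonist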
# Target sequence (O95977 whole entry, looked up): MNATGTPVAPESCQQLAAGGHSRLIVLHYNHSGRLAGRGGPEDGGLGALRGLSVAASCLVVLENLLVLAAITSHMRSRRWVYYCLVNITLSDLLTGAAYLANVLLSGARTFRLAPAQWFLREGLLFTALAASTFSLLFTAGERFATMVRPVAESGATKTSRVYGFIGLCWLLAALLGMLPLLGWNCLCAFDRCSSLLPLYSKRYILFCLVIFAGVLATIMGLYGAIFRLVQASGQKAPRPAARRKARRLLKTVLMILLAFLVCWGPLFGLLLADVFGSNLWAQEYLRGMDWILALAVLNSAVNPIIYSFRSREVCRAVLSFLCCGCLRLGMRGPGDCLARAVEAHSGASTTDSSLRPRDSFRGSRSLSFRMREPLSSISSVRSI
# Dynein cargo inh: dynein cargo transport inhibition. AID 1381. z-score, hits read low. 3617.4 mouse cells, GR-EGFP nuclear translocation imaging; test concentration mostly 20 µM; stimulated with dexamethasone, 1 µM; stronger effect = lower value. 0.47% of 220,000 active;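 active = plate z-score of nuclear minus cytoplasmic receptor signal below a set negative limit, without overly bright fluorescence or cell loss, cut at about -3.5 in these data, passing the limit was not always enough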;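 note: z-score of nuclear minus cytoplasmic ring GR-EGFP intensity difference per well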
#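 medium = tetracycline-free induction medium containing charcoal-stripped FBS | also added = 1.0 µM final dexamethasone stimulus | schedule = 48 h induction, 1 h compound, 30 min dex at 37 °C | technique = fixed, Hoechst-stained cells imaged at 10x for EGFP | measure = GR-EGFP nuclear translocation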
# S1P3 antag-1: antagonists of human S1P3 receptor | 0.27% of 170,000 active | inhibition, % at 4.98 µM | CHO S1P3 NFAT-BLA reporter, FRET fluorescence, antagonist mode | Q99500 | AID 485;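 active = inhibition above the plate cutoff, the mean inhibition of test wells on that plate plus 3 SD, cut at about 28% in these data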;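 note: cells challenged with S1P at its EC80 of 0.8 µM; blue over green emission ratio from cleaved BLA substrate after 4 h stimulation; 0% = S1P-stimulated wells and 100% = unstimulated DMSO-only wells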
# Target sequence (Q99500 whole entry, looked up): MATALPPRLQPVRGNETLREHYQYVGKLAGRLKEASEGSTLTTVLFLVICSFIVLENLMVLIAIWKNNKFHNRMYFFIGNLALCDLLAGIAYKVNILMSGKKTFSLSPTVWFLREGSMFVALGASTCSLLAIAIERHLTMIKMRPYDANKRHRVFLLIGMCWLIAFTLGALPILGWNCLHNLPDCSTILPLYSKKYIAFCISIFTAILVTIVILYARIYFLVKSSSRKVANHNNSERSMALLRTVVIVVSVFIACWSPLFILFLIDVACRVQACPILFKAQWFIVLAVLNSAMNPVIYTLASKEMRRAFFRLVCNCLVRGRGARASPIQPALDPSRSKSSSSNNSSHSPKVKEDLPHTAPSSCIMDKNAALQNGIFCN
# S1P4 antagonist: blocks the human S1P4 receptor. 0.26% of 220,000 active. O95977. inhibition, % at 4.98 µM. AID 1510. S1P4-expressing cells, antagonist mode, reporter read-out; in the data active = inhibition above about 29%;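 note: 0% = wells stimulated with agonist and 100% = vehicle wells without agonist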
# MDM2 E3 inh: Mdm2 E3 ligase (human) inhibition. signal enhancement, % at 5 µM. cell-based MDM2 ubiquitination luciferase reporter, 2 h; 0 = plate control, 100 = twice control, blank-subtracted. AID 1230. 0.11% of 210,000 active;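 active = signal enhancement of 30% or more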;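 note: luminescence tracks abundance of the self-degrading MDM2-luciferase fusion protein; higher signal means inhibition of MDM2 E3 ligase activity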
#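 System: stable MDM2–luciferase fusion reporter cells / Input: 2000 cells seeded into each well / Schedule: 4 h settle plus 2 h compound, 37 °C / Compound: single-point 5 µM / Buffer or medium: cells held in DMEM / Benchmarks: control and blank well means / Evaluation: percent signal gain over controls, blank-subtracted / Measured by: luciferase luminescence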
# Hsp70 activator: transcriptional activators of Hsp70; activation, % at 10 µM; HeLa Hsp70 promoter luciferase reporter, luminescence; scaled: vehicle 0, proteasome-inhibitor control 100%; 0.04% of 200,000 active;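 active = activation above the mean across all tested compounds plus 3 SD, cutoff set per campaign, cut at about 5.5% in these data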;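 note: 100% = MG132 at 30 µM as the positive control and 0% = DMSO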
# S1P3 antag-2: confirmation of human S1P3 receptor antagonists; shares compounds with S1P3 antag-1; inhibition, % at 4.98 µM; AID 1429; CHO S1P3 NFAT-BLA reporter, FRET, antagonist mode; 30% of 240 active;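 active = inhibition above the hit threshold that was computed for the earlier primary screen, cut at about 30% in these data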;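 note: 0% = S1P-stimulated wells and 100% = unstimulated DMSO-only wells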
# Hsp70 act dose: activates Hsp70 transcription in dose response; shares compounds with Hsp70 activator; HeLa hsp70.1pr-luc reporter, luciferase luminescence; calls only at 99 µM; 10% of 70 active;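 active = over 50% activation at some tested dose; inactive = under 50% activation at every tested dose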
# Dynein confirm: dynein cargo transport inhibition, confirmation; shares compounds with Dynein cargo inh; 3617.4 GR-EGFP nuclear translocation imaging, dexamethasone-induced; calls only at 20 µM; 69% of 1,000 active; AID 463116;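 active = inhibition of receptor movement into the nucleus at or above a set limit in both runs, with normal cell brightness and cell count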;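 note: dexamethasone at 1 µM final in well for 30 min; nuclear minus cytoplasmic GR-EGFP mean intensity difference in channel 2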
# S1P4 agonist cf: confirmation of human S1P4 receptor agonists; S1P4 agonist cell-based reporter assay; 7% of 740 active; activation, % at 4.98 µM; shares compounds with S1P4 agonist; AID 1523; in the data active = activation above about 12%;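 note: 0% = vehicle and 100% = full reference agonist response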
# S1P1 ag: counter-screen for S1P4 agonists: agonists of human S1P1. S1P1 agonist cell-based assay, activation. AID 1563. 4% of 740 active. activation, % at 4.98 µM. shares compounds with S1P4 agonist; in the data active = activation above about 21%;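 note: 0% = vehicle wells and 100% = reference agonist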
# S1P4 antag cf: confirmation of human S1P4 receptor antagonists; AID 1524; 71% of 520 active; shares compounds with S1P4 antagonist; S1P4-expressing cell line, antagonist mode, reporter read-out; inhibition, % at 4.98 µM; in the data active = inhibition above about 30%
# S1P1 antagonist: blocks human S1P1, counter-screen for S1P4 antagonists; shares compounds with S1P4 antagonist; cell-based S1P1 antagonist counterscreen, inhibition; 37% of 520 active; inhibition, % at 4.98 µM; AID 1564; in the data active = inhibition above about 40%;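 note: receptor stimulated with S1P near its EC80; 0% = agonist stimulated wells and 100% = vehicle only wells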
# An asterisk follows results filed as active; i = inactive; / = not tested or not shown; + = active, no number.
SMILES,S1P4 agonist,Dynein cargo inh,S1P3 antag-1,S1P4 antagonist,MDM2 E3 inh,Hsp70 activator,S1P3 antag-2,others
O=C1N/C(=N\S(=O)(=O)Cc2ccccc2)S/C1=C/c1cc([N+](=O)[O-])ccc1O,0,-0.39,32*,44*,-7,/,25,S1P4 antag cf=59*;S1P1 antagonist=50*
CC(C(=O)Nc1cccc(Br)c1)c1ccc([N+](=O)[O-])cc1 (stereo not given),1,-0.27,30*,-3,2,0,21,
Cc1nc(C)c(C(=O)O)s1,0,-1.5,3,-43,/,/,/,
Cc1[nH]c2ccccc2c1/C=N/Nc1ccc([N+](=O)[O-])cc1,-2,-3.9,40*,-9,-7,0,28,Dynein confirm=i
CCN(CC)c1ccc(/C=C/c2cc(-c3ccccc3)c3ccccc3n2)cc1,8,-5.6,76*,46*,2,/,90*,Dynein confirm=i;S1P4 antag cf=91*;S1P1 antagonist=104*
O=C(Nc1ccc(F)cc1)C(Cc1ccccc1)n1cccc1 (stereo not given),1,-0.75,36*,-11,-15,/,10,
CCCCN(C)CC(O)Cn1cc(/C=C/C(=O)c2cccs2)c2ccccc21 (stereo not given),2,0.024,33*,47*,5,0,16,S1P4 antag cf=61*;S1P1 antagonist=88*
CC(NCc1cccs1)c1ccccc1 (stereo not given),1,1.1,-12,1,-15,0,/,
Cc1[nH]c2ccccc2c1SCC(=O)NNC(=O)Nc1ccc(OC(F)(F)F)cc1,3,-0.3,-12,-5,-8,/,/,
Cc1ccc(NC(=O)CCSCCC(=O)Nc2ccc(C)c(C)c2)cc1C,0,-1,/,-11,7,0,/,
CCCCNC(=O)C1CC(c2cccc([N+](=O)[O-])c2)=NO1 (stereo not given),3,1.1,/,0,-16,0,/,
CN(Cc1ccco1)C(=O)Cn1nc(-c2ccc(Cl)cc2)ccc1=O,1,-0.64,-7,-25,-1,9.3*,/,Hsp70 act dose=i
COc1ccc(Cc2[nH]n3c(=O)c(Cl)c(C)nc3c2-c2ccccc2)cc1,-1,-0.83,0,5,-17,0,/,
CCC(=O)Nc1ccc(N2CCCCC2)cc1,1,-0.58,/,-8,-11,0,/,
O=C(Cc1sc(Nc2ccccc2)nc1-c1ccccc1)NCc1ccccn1,0,-0.94,1,7,-11,0,/,
Cc1ccccc1S(=O)(=O)N(CC(O)CN1C(=O)NC(C)(C)C1=O)c1ccccc1 (stereo not given),3,0.81,-4,-13,11,/,/,
O=NN(CCc1ccncc1)c1ccc(OCc2ccccc2)cc1,0,-0.84,33*,9,-15,0,14,
CCOC(=O)COc1cccc2c(=O)n(CC(=O)NCc3ccc(F)cc3)ccc12,-1,-0.93,30*,33*,-7,/,0,S1P4 antag cf=30*;S1P1 antagonist=73*
CC(=O)c1ccc(Nc2c3c(nc4ccccc24)CCCC3)cc1,27*,1.1,29*,-21,-14,/,-1,S1P4 agonist cf=-1;S1P1 ag=-2
Cc1ccc(NC(=O)/C(C#N)=N/Nc2ccc(C(=O)O)cc2)c(C)c1,-1,0.53,-11,14,/,/,/,
Cc1ccc(S(=O)(=O)Oc2ccccc2/C=N/N=C(N)N)cc1,-1,-0.14,36*,-7,0,0,-7,
COc1ccc(N2CCCC2=N)c(OC)c1,0,1.4,-1,-12,-5,/,/,
S=c1[nH]cnc2sc(-c3ccccc3)cc12,-1,-0.1,-24,-4,-9,0,/,
O=C(Nc1ccc(F)cc1)Nc1cc(OCC(F)(F)F)cc(OCC(F)(F)F)c1,-1,0.27,35*,100*,-26,0,10,S1P4 antag cf=110*;S1P1 antagonist=-29
CCOC(=O)/C(=C\C=C1/Sc2cc(OCC)c(OCC)cc2N1CC)C(C)=O,0,-3.7,18,-16,-7,0,/,Dynein confirm=i
SMILES,S1P4 agonist,Dynein cargo inh,S1P3 antag-1,S1P4 antagonist,MDM2 E3 inh,Hsp70 activator,S1P3 antag-2,others
Cc1ccc(-c2cn3nc(-c4ccccc4)c(-c4ccccc4)nc3n2)cc1,0,-4.6,50*,14,-4,/,9,Dynein confirm=+
COc1ccc(-n2ncc(N(C)n3cccc3)c(Cl)c2=O)cc1,0,-0.6,/,-6,-30,0,/,
CC(C)(C)n1nnnc1C(c1cccnc1)N(Cc1ccccc1)Cc1ccco1 (stereo not given),2,0.018,/,-1,-11,0,/,
CCOc1ccc(NC(=O)CC2C(=O)N(c3cccc(OC)c3)C(=O)N2CCOC)cc1 (stereo not given),-1,0.31,5,7,-16,/,/,
CN(C)c1ccc(/C=C/c2ccc3ccccc3n2)cc1,20*,0.45,46*,32*,-87,/,45*,S1P4 agonist cf=5;S1P1 ag=-18;S1P4 antag cf=63*;S1P1 antagonist=44*
O=C1NC(=O)C2(COC3(CCCC3)OC2)S1,1,-0.2,-18,3,-1,28*,/,Hsp70 act dose=i
CC(C)c1ccc(/C=C/C(=O)NCCC2=CCCCC2)cc1,-1,0.49,30*,-23,-87,0,-10,
CCOC(=O)c1c(N)c(C#N)cn1-c1ccccc1,-2,-0.29,13,-1,-15,0,/,
COc1ccc2[nH]c3c(N4CCc5ccccc5C4)ncnc3c2c1,0,1.3,31*,1,-16,/,25,
CC1=NOC(=O)/C1=C\c1ccc(-c2ccc(Cl)cc2Cl)o1,2,-1.9,/,-28,-10,5.8*,/,Hsp70 act dose=i
CN1CCN(C(=S)NC(=O)c2cccc(S(=O)(=O)N(C)C)c2)CC1,0,0.69,-4,-14,1,0,/,
COc1ccc(CC(=O)NC(C)(C)CC(C)=O)cc1OC,0,-0.93,/,-5,-11,0,/,

# Screening results from PubChem BioAssay.
